Laboratory results from article PMC10286098 (ACS Omega, 2023).
Values joined by “and” are separate entries in the source; they are usually repeats but may differ in a detail not shown here. Equal values may be shown once. Read-outs that look alike come from different tables or passages of the source.

Key:
MRC-5 cells = details: MRC-5 normal lung cells, WST-1, mean ± standard error
hDHODH = hDHODH (Homo sapiens, UniProt Q02127); assay: hDHODH fluorescence-based; assay type: biochemical; details: for IC50: IC50 over hDHODH, fluorescence-based assay, 10-dose, 3-fold dilution from 10 μM; for fold of the reported DHODH inhibitory activity of Leflunomide: versus Leflunomide 600 nM
Method in brief: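 Contract-run assay in which human DHODH oxidizes L-DHO to orotate, coupled to resazurin conversion to resorufin. Test compounds were run as 10 doses in singlet, with 3-fold dilutions from 10 μM. Reactions ran 60 min at room temperature. Orotate stop mix (5 mM final) was added, then resorufin fluorescence was read.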

[1] = A549 cells, WST-1, 24 h, mean ± standard error
[2] = H1299 cells, WST-1, 24 h, mean ± standard error
[3] = H1975 cells, WST-1, 24 h, mean ± standard error

Sequence of hDHODH (Q02127 whole entry): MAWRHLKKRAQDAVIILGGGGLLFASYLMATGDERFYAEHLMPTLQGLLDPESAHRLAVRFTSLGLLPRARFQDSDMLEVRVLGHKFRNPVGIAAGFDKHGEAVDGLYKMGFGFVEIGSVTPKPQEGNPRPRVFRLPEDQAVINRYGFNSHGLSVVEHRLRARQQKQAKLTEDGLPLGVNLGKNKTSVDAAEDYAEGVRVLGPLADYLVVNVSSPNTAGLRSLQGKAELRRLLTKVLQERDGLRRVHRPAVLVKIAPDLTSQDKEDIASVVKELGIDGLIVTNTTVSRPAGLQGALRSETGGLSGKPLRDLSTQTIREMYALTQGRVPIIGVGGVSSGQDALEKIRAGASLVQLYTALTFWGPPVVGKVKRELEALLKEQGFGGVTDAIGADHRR

SMILES	TC50 (A549 cells; [1]) [µM]	TC50 (H1299 cells; [2]) [µM]	TC50 (H1975 cells; [3]) [µM]	TC50 (A549 cells)	TC50 (MRC-5 cells)	TC50 (H1299 cells)	TC50 (H1975 cells)	decrease of cell viability (A549 cells; A549, 100 μM, 24 h, preliminary screening (Figure S1))	decrease of cell viability (H1299 cells; H1299, 100 μM, 24 h, preliminary screening (Figure S1))	decrease of cell viability (H1975 cells; H1975, 100 μM, 24 h, preliminary screening (Figure S1))	IC50 (hDHODH)	fold of the reported DHODH inhibitory activity of Leflunomide (hDHODH) [fold]
COc1ccc(-c2ccc3[nH]cc(C(=O)Nc4cccc(C(F)(F)F)c4)c3c2)cc1 [4b, 5-(4-Methoxyphenyl)-N-(3-(trifluoromethyl)phenyl)-1H-indole-3-carboxamide]	17 ± 0.5	17 ± 0.3	35 ± 4.0									
O=C(Nc1cccc(C(F)(F)F)c1)c1c[nH]c2ccc(Nc3ccc(O)cc3)cc12 [5a, 5-((4-Hydroxyphenyl)amino)-N-(3-(trifluoromethyl)phenyl)-1H-indole-3-carboxamide]	32 ± 0.9	33 ± 0.7	33 ± 2.0									
O=C(Nc1cccc(C(F)(F)F)c1)c1c[nH]c2ccc(Nc3cccc([N+](=O)[O-])c3)cc12 [5d, 5-((3-Nitrophenyl)amino)-N-(3-(trifluoromethyl)phenyl)-1H-indole-3-carboxamide]	16 ± 0.4	18 ± 0.5	29 ± 4.0									
Cc1oncc1C(=O)Nc1ccc(C(F)(F)F)cc1 [Leflunomide, reference compound]				100 < TC50 <300 μM	300 < μM	300 < μM	100 < μM					
CNC(=O)c1cc(Oc2ccc(NC(=O)Nc3ccc(Cl)c(C(F)(F)F)c3)c(F)c2)ccn1 [Regorafenib, reference compound]	13 ± 0.8	10 ± 0.4	16 ± 0.5		18 ± 2.0 µM			more than 50%	more than 50%	more than 50%		
O=C(Nc1cccc(C(F)(F)F)c1)c1c[nH]c2ccc(Br)cc12 [compound 3, 5-Bromo-N-(3-(trifluoromethyl)phenyl)-1H-indole-3-carboxamide]	22 ± 1.0	27 ± 0.8	28 ± 2.0		45 ± 8.0 µM						195 nM	3
O=C(Nc1cccc(C(F)(F)F)c1)c1c[nH]c2ccc(-c3cccc(CN4CCOCC4)c3)cc12 [compound 4a, 5-(3-(Morpholinomethyl)phenyl)-N-(3-(trifluoromethyl)phenyl)-1H-indole-3-carboxamide]	13 ± 0.3	13 ± 0.1	23 ± 2.0		17 ± 3.0 µM						1200 nM and 1210 nM	
COc1ccc(Nc2ccc3[nH]cc(C(=O)Nc4cccc(C(F)(F)F)c4)c3c2)cc1OC [compound 5b, 5-((3,4-Dimethoxyphenyl)amino)-N-(3-(trifluoromethyl)phenyl)-1H-indole-3-carboxamide]	19 ± 0.4	16 ± 0.6	25 ± 5.0									
O=C(Nc1cccc(C(F)(F)F)c1)c1c[nH]c2ccc(Nc3ccc([N+](=O)[O-])cc3)cc12 [compound 5c, 5-((4-Nitrophenyl)amino)-N-(3-(trifluoromethyl)phenyl)-1H-indole-3-carboxamide]	11 ± 0.5	11 ± 0.3	15 ± 1.0		17 ± 0.3 µM						421 nM	1.5
